Measured values from ChEMBL document CHEMBL1130289, “Polyanion inhibitors of human immunodeficiency virus and other viruses. 5. Telomerized anionic surfactants derived from amino acids” (J Med Chem, 1997).

Experiments:
[1] = system: Mammalian orthoreovirus 1; test: Concentration required to inhibit reovirus-1 induced cytopathicity in Vero cells by 50%; format: functional, organism-based; settings: Mammalian orthoreovirus 1, Vero
How it was run: (§1)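 Virus was added to the cell monolayers in the presence of compound. Incubation continued until the viral cytopathic effect was scored. IC50 is the concentration that reduced virus-induced cytopathicity by 50%.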

Vero = test: Minimum cytotoxic concentration required to cause a microscopically detectable alteration of normal cell morphology in Vero cells; format: functional, Chlorocebus sabaeus
How it was run: (§2)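 Uninfected E6SM, HeLa or Vero cells were exposed to compound and examined by microscopy. MCC is the lowest concentration causing a detectable alteration of normal cell morphology.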

Sindbis virus = test: Concentration required to inhibit Sindbis induced cytopathicity in Vero cells by 50%; format: functional, organism-based; how it was run: as §1
[2] = system: Human immunodeficiency virus 2; test: Concentration required to inhibit HIV-2 induced cytopathicity in MT-4 cells by 50%; format: functional, organism-based; settings: Human immunodeficiency virus 2, MT4
How it was run: (§3)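 MT-4 cells were infected with HIV-1 (strain HTLV-IIIB/LAI) or HIV-2 (strain LAV-2 ROD) and exposed to compound. IC50 is the concentration that inhibited HIV-induced cytopathicity by 50%. Values are means of two separate experiments.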

[3] = system: Vesicular stomatitis virus; test: Concentration required to inhibit vesicular stomatitis induced cytopathicity in E6SM cells by 50%; format: functional, organism-based
Human betaherpesvirus 5 [4] = test: Concentration required to inhibit HCMV(AD169) induced cytopathicity in HEL cells by 50%; format: functional, organism-based; settings: Human betaherpesvirus 5, HEL; how it was run: as §1
[5] = system: Human immunodeficiency virus 2; test: Concentration required to inhibit by 50% syncytium formation between MOLT-4 cells and HIV-2 (ROD) infected HUT-78 cells; format: functional, organism-based; settings: Human immunodeficiency virus 2, MOLT-4
How it was run: (§4)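 Uninfected MOLT-4 cells were co-cultured with HUT-78 cells chronically infected with HIV-1 (IIIB) or HIV-2 (ROD), in the presence of compound. The end point was syncytium formation, and IC50 is the concentration giving 50% inhibition. Values are means of two separate experiments.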

MT4 = test: Concentration required to reduce the viability of mock-infected MT-4 cells by 50%; format: functional; settings: Homo sapiens
How it was run: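 Mock-infected MT-4 cells were exposed to compound. CC50 is the concentration that reduced cell viability by 50%. Values are means of two separate experiments.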

Vaccinia virus = test: Concentration required to inhibit Vaccinia induced cytopathicity in E6SM cells by 50%; format: functional, organism-based; settings: Orthopoxvirus vaccinia
Poliovirus 1 = test: Concentration required to inhibit Polio-1 induced cytopathicity in HeLa cells by 50%; format: functional, organism-based; settings: Enterovirus C
[6] = system: Human immunodeficiency virus 1; test: Concentration required to inhibit by 50% syncytium formation between MOLT-4 cells and HIV-1(IIIB); format: functional, organism-based; settings: Human immunodeficiency virus 1, MOLT-4; how it was run: as §4
Human alphaherpesvirus 1 [7] = test: Concentration required to inhibit HSV-1 TK-(B2006) induced cytopathicity in E6SM cells by 50%; settings: Human alphaherpesvirus 1, E6SM
HeLa = test: Minimum cytotoxic concentration required to cause a microscopically detectable alteration of normal cell morphology in HeLa cells; format: functional, Homo sapiens; how it was run: as §2
HEL = test: Minimum cytotoxic concentration required to cause a microscopically detectable alteration of normal cell morphology in HEL cells; format: functional, Homo sapiens
[8] = system: Human immunodeficiency virus 1; test: Concentration required to inhibit HIV-1 induced cytopathicity in MT-4 cells by 50%; format: functional, organism-based; settings: Human immunodeficiency virus 1, MT4; how it was run: as §3
Human respirovirus 3 = test: Concentration required to inhibit parainfluenza-3 induced cytopathicity in Vero cells by 50%; format: functional, organism-based; settings: Human respirovirus 3, Vero; how it was run: as §1
Human alphaherpesvirus 2 = test: Concentration required to inhibit HSV-2(G) induced cytopathicity in E6SM cells by 50%; settings: Human alphaherpesvirus 2, E6SM
CEM-4 = test: Cytotoxic concentration required to reduce the viability of uninfected cells by 50% after 5 days of incubation in the presence on CEM-4 cells.; format: functional; settings: Homo sapiens, CEM-4, 120 h
How it was run: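 Uninfected CEM-4 cells were incubated with compound for 5 days. CC50 is the concentration that reduced viability by 50%. Values average at least two separate experiments.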

[9] = system: Human immunodeficiency virus 1; test: Inhibitory concentration required to inhibit HIV-induced cytopathicity in CEM-4 cells by 50% based in the MTT assay; format: functional, organism-based; settings: Human immunodeficiency virus 1, CEM-4
Junin virus = test: Concentration required to inhibit Junin induced cytopathicity in Vero cells by 50%; format: functional, organism-based; settings: Mammarenavirus juninense
Tacaribe virus = test: Concentration required to inhibit Tacaribe induced cytopathicity in Vero cells by 50%; format: functional, cell-based; settings: Mammarenavirus tacaribeense
Human alphaherpesvirus 1 [10] = test: Concentration required to inhibit HSV-1(KOS) induced cytopathicity in E6SM cells by 50%; settings: Human alphaherpesvirus 1, E6SM
Semliki Forest virus = test: Concentration required to inhibit forest induced cytopathicity in Vero cells by 50%; format: functional, organism-based; how it was run: as §1
E6SM = test: Minimum cytotoxic concentration required to cause a microscopically detectable alteration of normal cell morphology in E6SM cells; format: functional, Homo sapiens; how it was run: as §2
Coxsackievirus = test: Concentration required to inhibit Coxsackie induced cytopathicity in HeLa cells by 50%; format: functional, organism-based; how it was run: as §1
Human betaherpesvirus 5 [11] = test: Concentration required to inhibit HCMV(Davis) induced cytopathicity in HEL cells by 50%; format: functional, organism-based; settings: Human betaherpesvirus 5, HEL; how it was run: as §1
[12] = system: Human immunodeficiency virus 1; test: Inhibitory concentration required to inhibit HIV-induced cytopathicity in CEM-4 cells by 50% based in the MTT assay; Not active; format: functional, organism-based

CCCCCCCCCCCCSCCCCCCCCCCCCCCCCCCCCCCCCCCCCCCCCCCCCCCCCCCCCCCCCCCC(=O)N(CC)CCCCCCCCCCC(=O)NC(CCC(=O)[O-])C(=O)O.[Na+] (stereo not given)
IC50 [1]: > 10 µg/mL
MMC (Vero): >40 µg/mL
IC50 (Sindbis virus): > 10 µg/mL
IC50 [2]: 7 µg/mL
IC50 [3]: > 40 µg/mL
IC50 (Human betaherpesvirus 5 [4]): 10 µg/mL
IC50 [5]: 30 µg/mL
CC50 (MT4): > 250 µg/mL
IC50 (Vaccinia virus): > 40 µg/mL
IC50 (Poliovirus 1): > 200 µg/mL
IC50 [6]: 6 µg/mL
IC50 (Human alphaherpesvirus 1 [7]): 40 µg/mL
MMC (HeLa): >200 µg/mL
MMC (HEL): >50 µg/mL
IC50 [8]: 0.1 µg/mL
IC50 (Human respirovirus 3): > 10 µg/mL
IC50 (Human alphaherpesvirus 2): > 40 µg/mL
CC50 (CEM-4): > 300 µg/mL
IC50 [9]: 1 µg/mL
IC50 (Junin virus): > 50 µg/mL
IC50 (Tacaribe virus): > 50 µg/mL
IC50 (Human alphaherpesvirus 1 [10]): 20 µg/mL
IC50 (Semliki Forest virus): > 10 µg/mL
MMC (E6SM): 100 µg/mL
IC50 (Coxsackievirus): > 200 µg/mL
IC50 (Human betaherpesvirus 5 [11]): 5 µg/mL

CCCCCCCCCCCCSCCCCCCCCCCCCCCCCCCCCCCCCCCCCCCCCC(=O)N(CC)CCCCCCCCCCC(=O)[O-].[Na+]
IC50 [1]: > 200 µg/mL
MMC (Vero): >200 µg/mL
IC50 (Sindbis virus): > 200 µg/mL
IC50 [2]: > 29 µg/mL
IC50 [3]: > 40 µg/mL
IC50 (Human betaherpesvirus 5 [4]): 9 µg/mL
IC50 [5]: 50 µg/mL
CC50 (MT4): 30 µg/mL
IC50 (Vaccinia virus): > 40 µg/mL
IC50 (Poliovirus 1): > 200 µg/mL
IC50 [6]: 30 µg/mL
IC50 (Human alphaherpesvirus 1 [7]): > 200 µg/mL
MMC (HeLa): >200 µg/mL
MMC (HEL): >50 µg/mL
IC50 [8]: > 16 µg/mL
IC50 (Human respirovirus 3): > 200 µg/mL
IC50 (Human alphaherpesvirus 2): 20 µg/mL
CC50 (CEM-4): 27 µg/mL
IC50 [9]: > 11 µg/mL
IC50 (Junin virus): 20 µg/mL
IC50 (Tacaribe virus): > 20 µg/mL
IC50 (Human alphaherpesvirus 1 [10]): > 40 µg/mL
IC50 (Semliki Forest virus): > 200 µg/mL
MMC (E6SM): 100 µg/mL
IC50 (Coxsackievirus): > 200 µg/mL
IC50 (Human betaherpesvirus 5 [11]): 9 µg/mL

CCCCCCCCCCCCSCCCCC(=O)NCCCCCCCCCCC(=O)NCCC(=O)[O-].[Na+]
IC50 [1]: > 200 µg/mL
MMC (Vero): >200 µg/mL
IC50 (Sindbis virus): > 200 µg/mL
IC50 [2]: 27 µg/mL
IC50 [3]: > 200 µg/mL
IC50 (Human betaherpesvirus 5 [4]): 30 µg/mL
IC50 [5]: 6 µg/mL
IC50 [12]: Not Active
CC50 (MT4): > 250 µg/mL
IC50 (Vaccinia virus): > 200 µg/mL
IC50 (Poliovirus 1): > 200 µg/mL
IC50 [6]: 30 µg/mL
IC50 (Human alphaherpesvirus 1 [7]): 70 µg/mL
MMC (HeLa): >200 µg/mL
MMC (HEL): >50 µg/mL
IC50 [8]: 6 µg/mL
IC50 (Human respirovirus 3): > 200 µg/mL
IC50 (Human alphaherpesvirus 2): 20 µg/mL
CC50 (CEM-4): > 300 µg/mL
IC50 (Junin virus): 50 µg/mL
IC50 (Tacaribe virus): 43 µg/mL
IC50 (Human alphaherpesvirus 1 [10]): 40 µg/mL
IC50 (Semliki Forest virus): > 200 µg/mL
MMC (E6SM): 400 µg/mL
IC50 (Coxsackievirus): > 200 µg/mL
IC50 (Human betaherpesvirus 5 [11]): 23 µg/mL

CCCCCCCCCCCCSCCCCCCCCCCC(=O)N(C)CCCCCCCCCCC(=O)[O-].[Na+]
IC50 [1]: > 200 µg/mL
MMC (Vero): >200 µg/mL
IC50 (Sindbis virus): > 200 µg/mL
IC50 [2]: 70 µg/mL
IC50 [3]: > 200 µg/mL
IC50 (Human betaherpesvirus 5 [4]): > 50 µg/mL
IC50 [5]: 150 µg/mL
IC50 [12]: Not Active
CC50 (MT4): 128 µg/mL
IC50 (Vaccinia virus): > 200 µg/mL
IC50 (Poliovirus 1): > 200 µg/mL
IC50 [6]: 150 µg/mL
IC50 (Human alphaherpesvirus 1 [7]): > 200 µg/mL
MMC (HeLa): >200 µg/mL
MMC (HEL): >50 µg/mL
IC50 [8]: 28 µg/mL
IC50 (Human respirovirus 3): > 200 µg/mL
IC50 (Human alphaherpesvirus 2): 70 µg/mL
CC50 (CEM-4): > 200 µg/mL
IC50 (Junin virus): > 50 µg/mL
IC50 (Tacaribe virus): > 50 µg/mL
IC50 (Human alphaherpesvirus 1 [10]): > 200 µg/mL
IC50 (Semliki Forest virus): > 200 µg/mL
MMC (E6SM): >400 µg/mL
IC50 (Coxsackievirus): > 200 µg/mL
IC50 (Human betaherpesvirus 5 [11]): > 50 µg/mL

CCCCCCCCCCCCSCCCCCCCCCCCCC(=O)NCCCCCCCCCCC(=O)[O-].[Na+]
IC50 [1]: > 200 µg/mL
MMC (Vero): >200 µg/mL
IC50 (Sindbis virus): > 200 µg/mL
IC50 [2]: 47 µg/mL
IC50 [3]: > 200 µg/mL
IC50 (Human betaherpesvirus 5 [4]): > 50 µg/mL
IC50 [5]: 150 µg/mL
IC50 [12]: Not Active
CC50 (MT4): 136 µg/mL
IC50 (Vaccinia virus): > 200 µg/mL
IC50 (Poliovirus 1): > 200 µg/mL
IC50 [6]: 50 µg/mL
IC50 (Human alphaherpesvirus 1 [7]): > 200 µg/mL
MMC (HeLa): >200 µg/mL
MMC (HEL): >50 µg/mL
IC50 [8]: 20 µg/mL
IC50 (Human respirovirus 3): > 200 µg/mL
IC50 (Human alphaherpesvirus 2): > 200 µg/mL
CC50 (CEM-4): 37 µg/mL
IC50 (Junin virus): > 50 µg/mL
IC50 (Tacaribe virus): > 50 µg/mL
IC50 (Human alphaherpesvirus 1 [10]): > 200 µg/mL
IC50 (Semliki Forest virus): > 200 µg/mL
MMC (E6SM): >200 µg/mL
IC50 (Coxsackievirus): > 200 µg/mL
IC50 (Human betaherpesvirus 5 [11]): 35 µg/mL
